# Assay results from ChEMBL document CHEMBL4837232, “Synthesis, in vitro antiprotozoal activity, molecular docking and molecular dynamics studies of some new monocationic guanidinobenzimidazoles” (Eur J Med Chem, 2021).
# Key:
# [1] = test system: Plasmodium falciparum; test: Antiplasmodial activity against bloodstream form of Plasmodium falciparum NF54 […] assessed as reduction in [3H]-hypoxanthine incorporation pretreated for 48 hrs followed by [3H]-hypoxanthine addition measured after 24 hrs by liquid scintillation counting method; assay type: functional, organism-based
# [2] = test system: Trypanosoma brucei rhodesiense; test: Antitrypanosomal activity against bloodstream form of Trypanosoma brucei rhodesiense STIB900 incubated for 70 hrs by resazurin dye-based fluorometric analysis; assay type: functional, organism-based; conditions: STIB900, 70 h
# [3] = test system: Trypanosoma cruzi; test: Antitrypanosomal activity against Trypanosoma cruzi Tulahuen C4 strain amastigotes infected in rat L6 cells measured after 96 hrs by inverted microscopy analysis; assay type: functional, organism-based; conditions: Tulahuen C4, L6, 96 h
# [4] = test system: Leishmania donovani; test: Antileishmanial activity against Leishmania donovani MHOM/ET/67/L82 amastigotes measured after 70 hrs by resazurin dye based fluorometric analysis; assay type: functional, organism-based; conditions: MHOM/ET/67/L82, 70 h
# [5] = test system: L6; test: Cytotoxicity against rat L6 cells assessed as reduction in cell viability incubated for 70 hrs by resazurin dye based fluorescence assay; conditions: L6, 70 h
# How it was run: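 Uses cultured L-6 rat skeletal myoblasts with an Alamar Blue viability read-out, run per an earlier protocol. The IC50 is the mean of at least two independent experiments, with individual values within a factor of two.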
# [6] = Selectivity index, ratio of IC50 for cytotoxicity against rat L6 cells to IC50 for antiplasmodial activity against bloodstream form of Plasmodium falciparum NF54; assay type: toxicity, cell-based; conditions: read-out: Ratio IC50
# How it was run: (§1)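 Each index is the L6-cell IC50 divided by the IC50 for the given parasite. Each IC50 is the mean of at least two independent experiments, agreeing within a factor of two.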
# [7] = Selectivity index, ratio of IC50 for cytotoxicity against rat L6 cells to IC50 for antitrypanosomal activity against bloodstream form of Trypanosoma brucei rhodesiense STIB900; assay type: toxicity, cell-based; conditions: read-out: Ratio IC50; how it was run: as §1
# [8] = Selectivity index, ratio of IC50 for cytotoxicity against rat L6 cells to IC50 for antitrypanosomal activity against Trypanosoma cruzi Tulahuen C4 strain amastigotes infected in rat L6 cell; assay type: toxicity, cell-based; conditions: read-out: Ratio IC50; how it was run: as §1
# [9] = Selectivity index, ratio of IC50 for cytotoxicity against rat L6 cells to IC50 for antileishmanial activity against Leishmania donovani MHOM/ET/67/L82 amastigotes; assay type: toxicity, cell-based; conditions: read-out: Ratio IC50; how it was run: as §1
IC50 [1],IC50 [2],IC50 [3],Structure (SMILES),IC50 [4],IC50 [5],selectivity ratio [6],selectivity ratio [7],selectivity ratio [8],selectivity ratio [9]
0.279 µg/mL,16 µg/mL,36.5 µg/mL,N=C(N)Nc1ccc2[nH]c(-c3ccc(-c4ccccc4)s3)nc2c1,44 µg/mL,48.4 µg/mL,,,,
1.89 µg/mL,29.5 µg/mL,90.5 µg/mL,N=C(N)Nc1ccc2[nH]c(-c3ccc(Cl)cc3)nc2c1,64.5 µg/mL,71.1 µg/mL,,,,
4.07 µg/mL,11.6 µg/mL,61.2 µg/mL,N=C(N)Nc1ccc2[nH]c(-c3ccccc3)nc2c1,> 100 µg/mL,> 100 µg/mL,,,,
37.2 µg/mL,72.1 µg/mL,59.1 µg/mL,N=C(N)Nc1ccc2[nH]c(-c3ccc(C(=O)O)cc3)nc2c1,> 100 µg/mL,> 100 µg/mL,,,,
2.67 µg/mL,6.04 µg/mL,67 µg/mL,N=C(N)Nc1ccc2[nH]c(-c3ccc(F)c(F)c3)nc2c1,> 100 µg/mL,> 100 µg/mL,,,,
1.17 µg/mL,18.2 µg/mL,89.5 µg/mL,N#Cc1ccc(-c2nc3cc(NC(=N)N)ccc3[nH]2)cc1,> 100 µg/mL,> 100 µg/mL,,,,
1.14 µg/mL,5.62 µg/mL,21.7 µg/mL,N=C(N)Nc1ccc2[nH]c(-c3cc(-c4ccc(Cl)cc4)on3)nc2c1,7.7 µg/mL,46.8 µg/mL,,,,

# The remaining lines, values behind:
Structure (SMILES),IC50 [1],IC50 [2],IC50 [3],IC50 [4],IC50 [5],selectivity ratio [6],selectivity ratio [7],selectivity ratio [8],selectivity ratio [9]
N=C(N)Nc1ccc2[nH]c(-c3ccc(-c4cccs4)s3)nc2c1,0.19 µg/mL,11.8 µg/mL,46.1 µg/mL,37.7 µg/mL,49.9 µg/mL,,,,
N=C(N)Nc1ccc2[nH]c(-c3ccc(-c4ccccc4)cc3)nc2c1,0.018 µg/mL,21.5 µg/mL,54.3 µg/mL,52.5 µg/mL,46.2 µg/mL,2360,2,0.8,0.8
COc1ccc(Oc2ccc(-c3nc4cc(NC(=N)N)ccc4[nH]3)cc2)cc1OC,0.052 µg/mL,12.5 µg/mL,58.6 µg/mL,58 µg/mL,> 100 µg/mL,> 1920,> 8,> 2,> 2
N=C(N)Nc1ccc2[nH]c(-c3ccc(Oc4ccccc4)cc3)nc2c1,1.87 µg/mL,16.1 µg/mL,49.5 µg/mL,> 100 µg/mL,51.6 µg/mL,,,,
Cc1ccc(-c2nc3cc(NC(=N)N)ccc3[nH]2)c(C)c1,6.26 µg/mL,40.8 µg/mL,> 100 µg/mL,> 100 µg/mL,97.8 µg/mL,,,,
N=C(N)Nc1ccc2[nH]c(-c3cccc4cnccc34)nc2c1,2.72 µg/mL,3.8 µg/mL,8.57 µg/mL,46.3 µg/mL,44.6 µg/mL,,,,
N=C(N)Nc1ccc2[nH]c(-c3cccc4ccccc34)nc2c1,1.41 µg/mL,11.8 µg/mL,63.6 µg/mL,> 100 µg/mL,48.9 µg/mL,,,,
COc1ccc(-c2nc3cc(NC(=N)N)ccc3[nH]2)cc1OC,0.153 µg/mL,23.8 µg/mL,> 100 µg/mL,97.8 µg/mL,78 µg/mL,,,,
N=C(N)Nc1ccc2[nH]c(-c3ccc4c(c3)Cc3ccccc3-4)nc2c1,0.168 µg/mL,6.03 µg/mL,34.3 µg/mL,40.3 µg/mL,43.6 µg/mL,,,,
N=C(N)Nc1ccc2[nH]c(-c3ccc4c(c3)OCCO4)nc2c1,0.82 µg/mL,10.1 µg/mL,75.1 µg/mL,56.2 µg/mL,73.5 µg/mL,,,,
N=C(N)Nc1ccc2[nH]c(-c3csc4ccccc34)nc2c1,0.57 µg/mL,12.1 µg/mL,53.1 µg/mL,58.6 µg/mL,40 µg/mL,,,,
N=C(N)Nc1ccc2[nH]c(-c3ccc(OCc4ccccc4)cc3)nc2c1,0.226 µg/mL,13.6 µg/mL,38 µg/mL,> 100 µg/mL,43.2 µg/mL,,,,
Cc1ncsc1-c1nc2cc(NC(=N)N)ccc2[nH]1,3.03 µg/mL,17.3 µg/mL,64 µg/mL,46.8 µg/mL,93 µg/mL,,,,
